Measurements as given in ChEMBL document CHEMBL1157965, “Mono-, Bi-, and triphenanthrenes from the tubers of Cremastra appendiculata” (J Nat Prod, 2006).

Columns and labels:
Type in all cases: functional, cell-based
[1] = system: A2780; assay: Cytotoxicity against human A2780 cells after 96 hrs by MTT assay; conditions: A2780, 96 h
Method in brief: (§1)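 Cells kept in RPMI 1640 with 10% FBS, 100 units/mL penicillin and 100 µg/mL streptomycin at 37 °C, humidified 5% CO2. Seeded at 1200 cells/well; compounds added after 24 h at five concentrations from DMSO stocks (0.1% DMSO final), three wells per concentration.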

[2] = system: BGC-823; assay: Cytotoxicity against human BGC823 cells after 96 hrs by MTT assay; conditions: BGC-823, 96 h; method in brief: as §1
[3] = system: Bel-7402; assay: Cytotoxicity against human Bel7402 cells after 96 hrs by MTT assay; conditions: Bel-7402, 96 h; method in brief: as §1
[4] = system: MCF7; assay: Cytotoxicity against human MCF7 cells after 96 hrs by MTT assay; conditions: MCF7, 96 h; method in brief: as §1
[5] = system: A549; assay: Cytotoxicity against human A549 cells after 96 hrs by MTT assay; conditions: A549, 96 h; method in brief: as §1
[6] = system: WISH; assay: Cytotoxicity against human WISH cells after 96 hrs by MTT assay; method in brief: as §1
[7] = system: HCT-8; assay: Cytotoxicity against human HCT8 cells after 96 hrs by MTT assay; conditions: HCT-8, 96 h; method in brief: as §1

| Compound | IC50 [1] [µM] | IC50 [2] [µM] | IC50 [3] [µM] | IC50 [4] [µM] | IC50 [5] [µM] | IC50 [6] [µM] | IC50 [7] [µM] |
| --- | --- | --- | --- | --- | --- | --- | --- |
| COc1ccc2c(ccc3c(-c4c(O)ccc5c4ccc4c(-c6c(O)cc(OC)c7c6ccc6cc(O)ccc67)c(O)cc(OC)c45)c(O)cc(OC)c32)c1 | 8.1 | 8.4 | 8.2 | 8.3 | 11.6 | > 15 | 8 |
| COc1ccc2c(ccc3cc(O)cc(OC)c32)c1 | > 5 | > 5 | > 5 | > 5 | > 5 | > 5 | > 5 |
| COc1ccc2c(ccc3c(-c4c(O)cc(OC)c5c4ccc4cc(O)ccc45)c(O)cc(OC)c32)c1 | > 10.2 | > 10.2 | > 10.2 | > 10.2 | > 10.2 | > 10.2 | > 10.2 |
| COC1=CC(=O)C(O)(CC(C)=O)c2ccc3cc(OC)ccc3c21 (stereo not drawn) | > 15.3 | > 15.3 | > 15.3 | > 15.3 | > 15.3 | > 15.3 | > 15.3 |
| COc1ccc2c(ccc3c(-c4c(O)cc(OC)c5c4ccc4cc(OC)ccc45)c(O)cc(OC)c32)c1 | 11 | 9.5 | 11.1 | 11.9 | 11.6 | 5 | 10.7 |
| COC1=CC(=O)C(O)(CC(C)=O)c2ccc3cc(O)ccc3c21 (stereo not drawn) | > 16 | > 16 | > 16 | > 16 | > 16 | > 16 | > 16 |
| COc1cc(O)c(-c2c(O)cc(OC)c3c2ccc2cc(O)ccc23)c2ccc3cc(O)ccc3c12 [CIRRHOPETALANTHIN] | 13.2 | 10.5 | 8.4 | 12.5 | 17.8 | > 22.7 | 11.2 |
| COc1cc(O)cc2ccc3cc(O)ccc3c12 [FLAVANTHRININ] | > 20.8 | > 20.8 | > 20.8 | > 20.8 | > 20.8 | > 20.8 | > 20.8 |
| CC[C@@]1(O)C(=O)OCc2c1cc1n(c2=O)Cc2cc3c(CN(C)C)c(O)ccc3nc2-1 [TOPOTECAN] | 1.1 | 4.4 | 1.2 | 1.9 | 3.3 | 1.3 | 1.5 |
